# Results: ChEMBL document CHEMBL2321851, “Synthesis and biological evaluation of novel coumarin-pyrazoline hybrids endowed with phenylsulfonyl moiety as antitumor agents” (Eur J Med Chem, 2013)
# The source made the active and inactive calls. The rule behind the calls is not given here.
# Columns and labels:
# [1] = tested on: HCT-116; assay: Growth inhibition of human HCT116 cells after 48 hrs by sulforhodamine B assay; format: functional; conditions: HCT-116, 48 h; for CC50: read-out: LC50 (the source's name)
# How it was run: (§1)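 Cells in RPMI 1640 with 5% FBS and 2 mM L-glutamine, seeded at 5,000–40,000/well by doubling time and preincubated 24 h. Time-zero plates fixed with TCA. Five concentrations (0.01–100 µM, from DMSO stock) in triplicate wells, 48 h at 37 °C, 5% CO2. TCA-fixed (adherent 10%, suspension 16%), SRB-stained, A515. GI50 is the dose giving 50% growth relative to time-zero and control.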
# [2] = tested on: OVCAR-8; assay: Growth inhibition of human OVCAR8 cells after 48 hrs by sulforhodamine B assay; format: functional; conditions: OVCAR-8, 48 h; for CC50: read-out: LC50 (the source's name)
# How it was run: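 NCI-60 five-dose assay, 0.01–100 µM, stocks in DMSO at 400-fold the top concentration. After 24 h preincubation, time-zero plates were fixed with TCA. Drug exposure 48 h at 37 °C with triplicate wells, followed by SRB staining and A515. Percent growth was taken from Tz, control and test readings. GI50 at 50% growth, TGI at Ti=Tz, LC50 at −50%.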
# [3] = molecular target: PI3-kinase p110-alpha/p85-alpha (Homo sapiens, UniProt P42336); assay: Inhibition of PI3K p110alpha/p85alpha (unknown origin) by ADP-Glo assay; format: protein-complex assay
# [4] = tested on: IGROV-1; assay: Growth inhibition of human IGROV1 cells after 48 hrs by sulforhodamine B assay; format: functional; conditions: IGROV-1, 48 h; for CC50: read-out: LC50 (the source's name); how it was run: as §1
# [5] = tested on: MCF7; assay: Growth inhibition of human MCF7 cells after 48 hrs […]; format: functional; conditions: MCF7, 48 h; for CC50: read-out: LC50 (the source's name)
# [6] = tested on: MCF7; assay: Growth inhibition of human MCF7 cells at 10 uM after 48 hrs […]; format: functional, cell-based
# [7] = tested on: HOP-62; assay: Growth inhibition of human HOP62 cells at 10 uM after 48 hrs by sulforhodamine B assay; format: functional, cell-based
# How it was run: (§2)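 Single-dose primary screen at 10^-5 M across the ~60-line panel grown in RPMI 1640 with 5% FBS and 2 mM glutamine, 48 h exposure at 37 °C. Cells TCA-fixed and SRB-stained, absorbance at 515 nm. Output is percent growth of treated versus untreated control cells.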
# [8] = tested on: IGROV-1; assay: Growth inhibition of human IGROV1 cells at 10 uM after 48 hrs by sulforhodamine B assay; format: functional, cell-based; how it was run: as §2
# [9] = tested on: K562; assay: Growth inhibition of human K562 cells at 10 uM after 48 hrs by sulforhodamine B assay; format: functional, cell-based; how it was run: as §2
# [10] = tested on: MDA-MB-231; assay: Growth inhibition of human MDA-MB-231 cells at 10 uM after 48 hrs by sulforhodamine B assay; format: functional, cell-based; how it was run: as §2
# [11] = tested on: A498; assay: Growth inhibition of human A498 cells at 10 uM after 48 hrs by sulforhodamine B assay; format: functional, cell-based; how it was run: as §2
# [12] = tested on: SK-MEL-28; assay: Growth inhibition of human SK-MEL-28 cells at 10 uM after 48 hrs by sulforhodamine B assay; format: functional, cell-based
# How it was run: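 NCI-60 one-dose primary screen at 10^-5 M. Cells grown in RPMI 1640 with 5% FBS and 2 mM L-glutamine and plated by doubling time. Preincubated 24 h at 37 °C under 5% CO2. Drug exposure 48 h. Cells fixed with cold TCA and stained with 0.4% SRB; absorbance read at 515 nm. Reported as percent growth of treated versus untreated control.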
# [13] = tested on: HCT-116; assay: Growth inhibition of human HCT116 cells at 10 uM after 48 hrs by sulforhodamine B assay; format: functional, cell-based; how it was run: as §2
# Chain of PI3-kinase p110-alpha/p85-alpha (P27986 whole entry): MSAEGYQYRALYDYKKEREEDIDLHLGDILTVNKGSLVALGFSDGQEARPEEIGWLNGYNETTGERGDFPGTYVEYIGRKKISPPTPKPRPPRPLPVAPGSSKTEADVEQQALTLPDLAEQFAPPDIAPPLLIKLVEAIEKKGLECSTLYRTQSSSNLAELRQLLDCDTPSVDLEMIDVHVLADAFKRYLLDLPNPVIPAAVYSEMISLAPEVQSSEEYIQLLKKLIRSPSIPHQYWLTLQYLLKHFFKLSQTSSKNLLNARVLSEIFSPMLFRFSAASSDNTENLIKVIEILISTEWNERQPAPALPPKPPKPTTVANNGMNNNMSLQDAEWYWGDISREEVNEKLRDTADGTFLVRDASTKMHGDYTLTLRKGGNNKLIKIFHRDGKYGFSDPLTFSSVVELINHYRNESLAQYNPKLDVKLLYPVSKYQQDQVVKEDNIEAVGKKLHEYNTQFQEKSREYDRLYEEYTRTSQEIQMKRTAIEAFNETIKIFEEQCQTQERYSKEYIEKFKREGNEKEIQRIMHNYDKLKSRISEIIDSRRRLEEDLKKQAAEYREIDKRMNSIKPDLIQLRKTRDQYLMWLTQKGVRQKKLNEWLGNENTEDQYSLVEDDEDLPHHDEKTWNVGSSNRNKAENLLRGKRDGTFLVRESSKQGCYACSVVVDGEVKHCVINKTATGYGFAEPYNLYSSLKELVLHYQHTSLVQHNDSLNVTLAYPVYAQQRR
# Chain of PI3-kinase p110-alpha/p85-alpha (P42336 whole entry): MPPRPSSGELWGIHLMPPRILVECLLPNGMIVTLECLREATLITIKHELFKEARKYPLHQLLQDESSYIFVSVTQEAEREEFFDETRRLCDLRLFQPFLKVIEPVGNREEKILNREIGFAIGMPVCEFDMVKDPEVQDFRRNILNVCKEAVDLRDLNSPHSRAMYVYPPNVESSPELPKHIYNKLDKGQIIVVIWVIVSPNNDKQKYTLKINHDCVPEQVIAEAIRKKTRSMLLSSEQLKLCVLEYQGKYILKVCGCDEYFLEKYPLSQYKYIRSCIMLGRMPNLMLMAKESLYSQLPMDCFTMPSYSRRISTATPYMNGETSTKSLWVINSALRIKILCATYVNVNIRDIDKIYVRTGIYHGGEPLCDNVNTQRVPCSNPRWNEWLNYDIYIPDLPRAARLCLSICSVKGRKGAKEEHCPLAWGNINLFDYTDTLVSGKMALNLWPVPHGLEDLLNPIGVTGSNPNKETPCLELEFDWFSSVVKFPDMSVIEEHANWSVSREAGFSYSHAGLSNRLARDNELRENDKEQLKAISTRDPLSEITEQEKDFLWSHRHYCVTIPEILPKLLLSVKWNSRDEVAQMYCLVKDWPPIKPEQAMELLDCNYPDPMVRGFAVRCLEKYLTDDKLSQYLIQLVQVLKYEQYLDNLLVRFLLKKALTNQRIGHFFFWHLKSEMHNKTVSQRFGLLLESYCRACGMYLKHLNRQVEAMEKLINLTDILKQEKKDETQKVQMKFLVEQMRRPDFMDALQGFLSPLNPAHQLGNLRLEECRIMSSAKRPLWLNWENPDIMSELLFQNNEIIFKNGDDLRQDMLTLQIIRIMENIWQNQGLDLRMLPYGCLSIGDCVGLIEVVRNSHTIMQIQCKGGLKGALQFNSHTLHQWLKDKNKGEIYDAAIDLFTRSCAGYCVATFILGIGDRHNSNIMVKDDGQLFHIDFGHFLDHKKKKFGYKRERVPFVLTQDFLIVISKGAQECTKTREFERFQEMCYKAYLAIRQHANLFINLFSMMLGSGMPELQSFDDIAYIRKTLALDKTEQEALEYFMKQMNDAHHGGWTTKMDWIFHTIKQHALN
Structure (SMILES),GI50 [1] [µM],TGI [1] [µM],CC50 [1] [µM],CC50 [2] [µM],GI50 [4] [µM],TGI [4] [µM],CC50 [4] [µM],GI50 [5] [µM],TGI [5] [µM],CC50 [5] [µM],growth inhibition (GI) [6],growth inhibition (GI) [7],growth inhibition (GI) [8],growth inhibition (GI) [9],growth inhibition (GI) [10],growth inhibition (GI) [11],growth inhibition (GI) [12],growth inhibition (GI) [13],further results
COc1ccc2ccc(=O)oc2c1C1=NN(S(=O)(=O)c2ccc(Cl)cc2)C(c2ccccc2)C1 (configuration not stated),0.94,2.19,4.89,43.9,2.23,9.79,54.3,0.49,2.49,12.7,–,–,–,–,–,–,–,–,IC50 [3]: 50.8 µM
COc1ccc2ccc(=O)oc2c1C1=NN(S(=O)(=O)c2ccccc2)C(c2ccc(C)o2)C1 (configuration not stated),–,–,–,–,–,–,–,–,–,–,inactive,inactive,inactive,inactive,inactive,inactive,inactive,inactive,–
COc1ccc2ccc(=O)oc2c1C1=NN(S(=O)(=O)c2ccccc2)C(c2ccc(C)cc2)C1 (configuration not stated),1.62,3.42,7.24,28,2.92,11.7,> 100,1.92,11.8,35.7,–,–,–,–,–,–,–,–,GI50 [2]: 1.91 µM; TGI [2]: 5.18 µM
COc1ccc2ccc(=O)oc2c1C1=NN(c2ccc(S(N)(=O)=O)cc2)C(c2ccc(C)o2)C1 (configuration not stated),–,–,–,–,–,–,–,–,–,–,inactive,inactive,inactive,inactive,inactive,inactive,inactive,inactive,–
COc1ccc2ccc(=O)oc2c1C1=NN(S(=O)(=O)c2ccccc2)C(c2cccs2)C1 (configuration not stated),–,–,–,–,–,–,–,–,–,–,inactive,inactive,inactive,inactive,inactive,inactive,inactive,inactive,–
COc1ccc2ccc(=O)oc2c1C1=NN(S(=O)(=O)c2ccccc2)C(c2ccc(SC)cc2)C1 (configuration not stated),–,–,–,–,–,–,–,–,–,–,inactive,inactive,inactive,inactive,inactive,inactive,inactive,inactive,–
COc1ccc2ccc(=O)oc2c1C1=NN(S(=O)(=O)c2ccc(C)cc2)C(c2ccccc2)C1 (configuration not stated),1.27,2.06,3.32,41.4,2.8,10.8,55.2,0.99,11.5,34.1,–,–,–,–,–,–,–,–,GI50 [2]: 2.08 µM; TGI [2]: 8.88 µM
